Test [1] deals with LoVo. Kind of test: Resistance ratio of IC50 for human doxorubicin-resistant LoVo cells to human LoVo cells. It is filed as functional.
The subject of test [2] is CCRF-CEM. Kind of test: Resistance ratio of IC50 for human CEM/VBL100 cells to IC50 for human CEM cells. It is filed as functional.
For test [3], the system named is A549. As to the kind of experiment: Resistance ratio of IC50 for human A549-T12 cells to IC50 for human A549 cells. It is filed as functional.
The subject of test [4] is Jurkat. As to the kind of experiment: Cytotoxicity against human Jurkat cells after 72 hrs by MTT assay. It is filed as functional, cell-based. The method in brief: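 8 × 10^3 cells/well were preincubated 18 h at 37 °C, 5% CO2, then given graded concentrations for 72 h, with final DMSO not above 0.25%. Viability was read by MTT. […] Mean ± SE from at least three experiments.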

For test [5], the system named is A549. Kind of test: Cytotoxicity against human A549 cells after 72 hrs by MTT assay. It is filed as functional, cell-based. The note with it: A549, 72 h. Background: Tetrazolium dyes change colour on reduction, which living cells bring about.
In test [6] the test system is LoVo. As to the kind of experiment: Cytotoxicity against human doxorubicin-resistant LoVo cells after 72 hrs by MTT assay. It is filed as functional, cell-based. The method in brief:
(§1)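 Cells seeded at 8 × 10^3 per well and left 18 h at 37 °C, 5% CO2, then given fresh medium with compound at a range of concentrations for 72 h; DMSO at most 0.25% final. Viability read by MTT relative to 0.25% DMSO-treated cells. […] LoVoDoxo kept in Ham's F12 with 0.1 μg/mL doxorubicin; A549-T12 kept in DMEM with 12 nM paclitaxel.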

Test [7] is filed under the species Bos taurus. As to the kind of experiment: Displacement of [3H]colchicine from bovine tubulin at 5 uM by DEAE-cellulose filter method. The method in brief:
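Inhibition of [3H]colchicine binding was measured in mixtures of 1 μM tubulin, 5 μM [3H]colchicine and 5 μM test compound. Results are percent inhibition of binding.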
In general terms: Displacement assays read how much labelled ligand stays bound in the presence of the test substance.

The test system of test [8] is CCRF-CEM. As to the kind of experiment: Cytotoxicity against human CEM cells after 72 hrs by MTT assay. It is filed as functional, cell-based. The method in brief:
as §1

Test [9] concerns HeLa. As to the kind of experiment: Cytotoxicity against human HeLa cells after 72 hrs by MTT assay. It is filed as functional, cell-based.
Test [10] relates to MCF7. As to the kind of experiment: Cytotoxicity against human MCF7 cells after 72 hrs by MTT assay. It is filed as functional, cell-based. The note with it: MCF7, 72 h.
The test system of test [11] is LoVo. As to the kind of experiment: Cytotoxicity against human LoVo cells after 72 hrs by MTT assay. It is filed as functional, cell-based. The method in brief: as §1
A short description of test [12]: Inhibition of bovine tubulin polymerisation after 20 mins by turbidimetric analysis. Also noted: species or system Bos taurus. The method in brief:
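Bovine brain tubulin at 10 μM was preincubated with varying compound concentrations in glutamate buffer at 30 °C, cooled to 0 °C, and 0.4 mM GTP added. Samples were warmed to 30 °C and assembly followed by turbidity at 350 nm.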

For test [13], the system named is HT-29. Kind of test: Cytotoxicity against human HT-29 cells after 72 hrs by MTT assay. It is filed as functional, cell-based. The note with it: HT-29, 72 h.
Test [14] can be described thus: Cytotoxicity against human CEM/VBL100 cells after 72 hrs by MTT assay. The note with it: CEM/VBL100, 72 h. It is filed as functional, cell-based. The method in brief:
as §1

A short description of test [15]: Cytotoxicity against human A549-T12 cells after 72 hrs by MTT assay. The note with it: A549, 72 h. It is filed as functional, cell-based. An outline of the steps: as §1
Test [16] has as its system HeLa. Kind of test: Induction of cell cycle arrest in human HeLa cells assessed as increase in G2/M phase cells at 15 to 250 nM after 24 hrs by flow cytometry. It is filed as functional, cell-based. An outline of the steps: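 Exponentially growing HeLa cells (5 × 10^5) were treated 24 h at 15–250 nM. Cells were fixed in ice-cold 70% ethanol, lysed with RNase A/0.1% Triton X-100 buffer and stained with propidium iodide. DNA content was measured by flow cytometry to score G2/M fraction. Mean ± SEM of three independent experiments.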
Background: In flow cytometry, cells or beads pass a laser one at a time.

Test [17] has as its system HL-60. Kind of test: Cytotoxicity against human HL60 cells after 72 hrs by MTT assay. It is filed as functional, cell-based. The note with it: HL-60, 72 h.
Test [18] can be described thus: Inhibition of tubulin polymerization. An outline of the steps: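 Bovine brain tubulin at 10 μM in glutamate buffer was preincubated with compound at varying concentrations at 30 °C, then cooled to 0 °C. GTP was added to 0.4 mM and the mixture rewarmed to 30 °C. Assembly was followed by turbidity at 350 nm.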

Activity calls are given as the source filed them. No cut-off for these calls is given here.

For orientation: IC50 means the concentration at which inhibition is half-maximal. What is called inhibition is the percentage by which the read-out fell short of the control. A higher inhibition goes with a response far below the control.

For `CCOc1ccc(-c2nnnn2-c2cc(OC)c(OC)c(OC)c2)cc1Cl`, the results for the “Ratio IC50” value in test [1], in test [2] and in [3] were 1.3, 1 and 1.1, respectively. The IC50 in test [4] was found to be 0.23 nM; in [5] it was 28.8 nM; in test [6] it was 15.7 nM; in test [8] it was 0.7 nM; in [9] it was 2.6 nM; in [10], 1.8 nM. Moreover, the IC50 was 12.5 nM in [11]; 2000 nM in [12]; 1.6 nM in [13]; 0.7 nM in test [14]; 31.5 nM in [15]; 0.8 nM in test [17]. Further, the inhibition in test [7] stood at 58%. Moreover, the result in test [16] was Active.
Regarding `COc1ccc(-c2nnnn2-c2cc(OC)c(OC)c(OC)c2)cc1N`, in test [18], the IC50 was determined as 2000 nM.
